Screening data: PubChem BioAssay, Broad Institute
XiGFP reactiv = activators of inactive X chromosome reactivation, primary screen, imaging, XiGFP fibroblasts, GFP high-content imaging, set 2; activation, % at 7.58 µM; 0.055% of 360,000 active; XiGFP mouse fibroblasts, % GFP-positive cells imaging, 3 d; cells co-treated with 5-aza-dC sensitizer; scaled so ellipticine positive control = 100%;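 active means mean normalized replicate activation at least 10% and every replicate at or above 10%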;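 further: 0% = median of on-plate neutral control wells and 100% = ellipticine 6 µM median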
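Material: XiGFP fibroblasts, SV40-immortalized. Buffer or medium: DMEM plus 5-aza-dC sensitizer. Compound: single concentration per compound, delivered by pin transfer. Times: 3 days compound exposure. Controls: ellipticine 6 µM.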
FGF22 binding = binders of human FGF22 protein, primary screen, FGF22 synaptogenesis inhibitor project, biophysical, thermal shift, single point; activity (Tm shift, normalised), % at 9.99 µM; AID 651658, 2012; 1.5% of 340,000 active; recombinant FGF22 thermal shift, SYPRO orange fluorescence; percent of sucrose octasulfate shift, DMSO zero; Fibroblast growth factor 22 (Homo sapiens), Q9HCT0;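 active means mean Tm shift, scaled 0 neutral to 100 positive control, at about 1.3% or above, every replicate too, limit read from the data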
Target sequence (Q9HCT0 whole entry, looked up): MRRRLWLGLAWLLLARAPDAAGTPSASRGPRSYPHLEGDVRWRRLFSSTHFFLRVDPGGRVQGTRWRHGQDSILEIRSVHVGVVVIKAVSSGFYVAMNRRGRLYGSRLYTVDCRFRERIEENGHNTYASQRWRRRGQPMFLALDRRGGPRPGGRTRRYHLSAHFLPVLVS
SIRT5 inh = SIRT5 desuccinylase inhibitors, primary screen, biochemical, fluorescence imaging, single point, set 5 | NAD-dependent protein deacylase sirtuin-5, mitochondrial (Homo sapiens), Q9NXA8 | Purified SirT5, succinyl-peptide AMC, trypsin-coupled fluorescence | inhibition, % at 15 µM | 1.1% of 330,000 active; in the data active means inhibition above about 15%
Target sequence (Q9NXA8 whole entry, looked up): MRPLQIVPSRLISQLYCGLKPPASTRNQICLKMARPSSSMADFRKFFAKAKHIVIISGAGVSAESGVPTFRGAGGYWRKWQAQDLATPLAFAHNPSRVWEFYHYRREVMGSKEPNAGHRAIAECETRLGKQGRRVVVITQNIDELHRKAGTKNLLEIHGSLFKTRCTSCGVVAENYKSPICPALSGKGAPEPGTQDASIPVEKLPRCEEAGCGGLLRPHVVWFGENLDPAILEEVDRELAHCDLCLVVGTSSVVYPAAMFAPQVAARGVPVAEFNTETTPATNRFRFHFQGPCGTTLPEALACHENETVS
FN deposit inh = inhibitors of fibronectin matrix deposition, primary screen, AH1F cells, Alexa488-fibronectin fluorescence, plate reader; AH1F fibroblasts, overnight; inhibition, % at 12.6 µM; 0.086% of 350,000 active; AID 743247, 2014;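 active means mean inhibition across replicates of 30% or more, regardless of how many single replicates reach that level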;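 further: positive control wells lacked labelled fibronectin entirely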
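material = AH1F fibroblast monolayer depositing Alexa488-labelled fibronectin into matrix | amount = 10000 AH1F cells/well | buffer or medium = DMEM plus 2% serum, read in PBS | incubation = 1 h cell adhesion before compound, then overnight fibronectin incubation | detection = fluorescence at 485 nm excitation, 525 nm emission | evaluation = percent inhibition as loss of matrix-bound fibronectin fluorescence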
DENV2 CPE rescue = inhibitors of DENV2 cytopathic effect, primary screen, cell-based, plate reader, single concentration. DENV2-infected cells, cytopathic effect rescue. CPE inhibition, % at 9.99 µM. 1.7% of 350,000 active. AID 651640, 2012; in the data active means CPE inhibition above about 20%, passing the limit was not always enough; tested in BHK-21 cells;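 further: 0% = median of neutral control wells and 100% = median of positive control wells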
ARNT-TACC3 inh = disruptors of ARNT/TACC3 protein interaction, primary screen, biochemical, AlphaScreen, single concentration | Transforming acidic coiled-coil-containing protein 3 (Homo sapiens), Q9Y6A5 | AlphaScreen His-ARNT PAS-B/GST-TACC3 binding, luminescence; TACC3 fragment carries E629A point mutation | inhibition, % at 9.99 µM | 0.66% of 390,000 active | AID 623870, 2012;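 active means mean inhibition of replicates at least 50% and at least half of replicates each reaching 50%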;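 further: 0% = complete ARNT plus TACC3 wells and 100% = ARNT alone without TACC3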
The depositor's hits bear a star; ? = inconclusive; · = no result given; ! = not active in a repeat. In the library only some 3.8% were active in any assay of this set; here they are far more common.

SMILES	XiGFP reactiv	FGF22 binding	SIRT5 inh	FN deposit inh	DENV2 CPE rescue	ARNT-TACC3 inh
O=C1C=C(c2ccc(-c3ccccc3)cc2)C[C@@H](c2ccc(F)cc2)C1	0	0	·	-7	-2	-6
CCN1C/C(=C/c2sccc2C)c2nc3ccccc3c(C(=O)O)c2C1	0	0	0	-9	8	7
COc1ccc(-c2[nH]ncc2CN2CCCC(C(=O)c3cccc(OC)c3)C2)cc1 (configuration not stated)	0	0	18*	8	-3	-3
CC(C)NC(=O)Nc1ccc2c(c1)C(=O)N([C@@H](C)CO)C[C@@H](C)[C@H](CN(C)Cc1ccc(C(=O)O)cc1)OCCCC[C@@H](C)O2	0	-1	-1	6	22*	-7
O=C(Nc1ccccc1C(=O)O)c1ccc2c(c1)C(=O)N(c1cccc([N+](=O)[O-])c1)C2=O	0	0	18*	-2	-3	1
CCCC(=O)N1CCC2(CC1)CN(C(=O)Nc1ccc(F)cc1)[C@@H](CO)c1c2c2ccc(OC)cc2n1C	0	·	·	·	-7	·
CCCNC(=O)[C@H]1[C@H](CO)[C@H]2Cn3c(cccc3=O)[C@@H]1N2S(=O)(=O)c1ccccc1C	0	0	-9	·	4	-1
COc1ccc2c3c([nH]c2c1)[C@H](CO)N(C(=O)C1CCOCC1)CC31CCN(S(C)(=O)=O)CC1	0	0	·	2	35*	·
O=C(N[C@@H]1CC[C@@H](CCNC(=O)C2CCCCC2)O[C@H]1CO)c1ccccn1	0	0	-3	7	-7	8
C[C@@H]1CCCCO[C@H](CN(C)C(=O)C2CCCCC2)[C@@H](C)CN([C@H](C)CO)C(=O)c2cc(NC(=O)c3ccncc3)ccc2O1	-1	0	-2	·	-2	1
Cc1ccc(-c2ccc(=O)n(CC(=O)Nc3ccc4c(c3)OCCO4)n2)cc1	0	0	20*	-1	-2	-10
C[C@@H]1CCCCO[C@@H](CN(C)S(=O)(=O)c2cn(C)cn2)[C@@H](C)CN([C@H](C)CO)C(=O)c2cc(NS(=O)(=O)c3cccs3)ccc2O1	0	0	-6	·	30*	-1
O=C(C[C@@H]1C[C@H]2c3cc(NC(=O)Nc4ccc(C(F)(F)F)cc4)ccc3O[C@H]2[C@@H](CO)O1)NCc1cccnc1	0	0	0	·	?	-1
C[C@@H]1CCCCO[C@H](CN(C)Cc2ccccc2)[C@@H](C)CN([C@@H](C)CO)C(=O)c2cc(NC(=O)c3ccncc3)ccc2O1	0	0	-5	-2	0	6
O=C(CN1CCc2ccccc2C1)Nc1ccc(F)cc1F	0	44*	0	8	-6	-1
COc1ccc(-c2csc(NC(=O)CN3C(=O)C4CC=CCC4C3=O)n2)cc1 (configuration not stated)	0	0	-1	-1	-4	1
C[C@@H]1CCCCO[C@@H](CN(C)CC2CCCCC2)[C@@H](C)CN([C@@H](C)CO)C(=O)c2cc(NS(=O)(=O)c3ccc(F)cc3)ccc2O1	0	0	19*	·	4	1
Cc1ccc(C)c(N2CCN(C(=O)c3cccn4c(=O)c5sccc5nc34)CC2)c1	0	0	19*	7	-4	1
CC(C)c1ccc(NC(=O)CN2CCN(c3ccccn3)CC2)cc1	0	0	-2	2	2	0
C[C@@H]1CCCCO[C@@H](CN(C)S(=O)(=O)c2cccs2)[C@@H](C)CN([C@@H](C)CO)C(=O)c2cc(NC(=O)C3CCCCC3)ccc2O1	-1	0	4	·	-3	2
CC(=O)N1CCN(CC(=O)Nc2ccc(C)c(S(=O)(=O)N(C)C)c2)CC1	0	43*	-3	12	-7	-3
CCCC(=O)Nc1ccc2c(c1)C(=O)N(C)C[C@@H](OC)[C@H](C)CN(C(=O)c1ccccc1F)[C@@H](C)CO2	0	0	0	-11	44*	-5
COc1ccc(C(=O)C[n+]2cc(-c3ccc(OC)cc3)n3c2CCCC3)cc1	0	43*!	-2	10	0	-5
CCO[C@H]1OC(C(=O)O)=C[C@@H](C(C)(C)C)[C@@H]1CCCO	0	0	23*	8	15	3
C[C@H](CO)N1C[C@H](C)[C@H](CN(C)C(=O)Nc2ccc(C(F)(F)F)cc2)Oc2ccc(NC(=O)c3ccncc3)cc2CC1=O	0	·	2	·	-5	1
SMILES	XiGFP reactiv	FGF22 binding	SIRT5 inh	FN deposit inh	DENV2 CPE rescue	ARNT-TACC3 inh
Cc1ccccc1-c1cc(C(=O)NCc2cccc(Br)c2)nn1CC1CC(c2cccc([N+](=O)[O-])c2)=NO1 (configuration not stated)	0	0	·	-4	34*	-7
CN1C[C@H]2[C@@H](c3ccccc31)[C@@H](CO)N2C(=O)C1CCCC1	0	0	-14	0	27*	-1
O=C(Oc1ccc(Cl)c2cccnc12)N1CCOCC1	·	·	·	-5	·	4
C/C=C/c1ccc(OC)c(OC(C)=O)c1	·	·	·	5	·	-5
C[C@H]1CN([C@@H](C)CO)C(=O)c2cccc(NC(=O)c3ccc(-c4nccs4)cc3)c2O[C@@H]1CN(C)Cc1ccc(Cl)c(Cl)c1	-1	0	3	13	7	13
Cc1cc(NC(=O)c2ccccc2Cl)c(C(C)C)cc1O	·	·	·	-2	·	3
Cc1ccc(S(=O)(=O)N2CC[C@@H]3[C@H]2c2cc(Br)ccc2N[C@@H]3CO)cc1	0	0	15*	-9	11	-1
COC(=O)[C@@]1(Cc2ccc(F)cc2)[C@H]2c3cc(C(=O)N(C)C)n(Cc4ccc(OC(F)(F)F)cc4)c3C[C@H]2CN1C(=O)c1ccccc1	0	0	·	-4	20*	·
N#C/C(=C\c1ccc(C(=O)O)cc1)c1nc2sc3c(c2c(=O)[nH]1)CCCC3	0	0	20*	-7	1	3
O=C(C[C@H]1CC[C@H](NC(=O)Nc2ccccc2F)[C@H](CO)O1)NCc1ccc(F)cc1	0	·	-1	·	0	·
Cc1noc(C)c1NC(=O)N(C)C[C@@H]1Oc2ccc(NC(=O)c3ccncc3)cc2C(=O)N([C@H](C)CO)C[C@H]1C	0	0	2	·	3	-1
O=S(=O)(Nn1cnnc1)c1ccccc1	·	·	-4	·	·	1
